This is an account of results in the EternaBench riboswitch data.

The subject of this series is MS2 coat protein. Briefly: apparent Kd, MS2 coat protein; higher = weaker binding; RNA-MaP array; FMN 200 µM where present. Put shortly:
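The apparent Kd is reported as the median of filtered per-cluster binding-curve fits. To get these curves, designs transcribed by stalled E. coli RNA polymerase on Illumina sequencing-chip clusters were titrated with SNAP-549-labelled MS2 coat protein from 0.7 or 1.5 nM, doubling to 3 µM. Titrations were run without and then with constant ligand in 100 mM Tris-HCl pH 7.5, 80 mM KCl, 4 mM MgCl2, BSA, DTT, yeast tRNA and Tween-20, and green signal was normalised to red-channel RNA signal and control-cluster median Fmax.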

The mark [1] stands for this setting: designed as: OFF switch for flavin mononucleotide, no ligand.
[2] abbreviates: ligand present: flavin mononucleotide, designed as: OFF switch for flavin mononucleotide.
[3] abbreviates: designed as: ON switch for flavin mononucleotide, no ligand.
Setting [4] is: ligand present: flavin mononucleotide, designed as: ON switch for flavin mononucleotide.

As to “CGUGUUUAUGUGAGGAUAUUAUCAAGCUGAUUGUGUAAGAAGGCACAUGAGGAUCACCCAUGUGGCGAUUCCGC”, the apparent Kd – broadly, the concentration giving half-maximal binding under the conditions of the assay – was found to be 34.2 nM under setting [1] and 215 nM under setting [2].
The like results for “AUUAGGUAAGGAUAUACAUGAGGAUCACCCAUGUAGGUUAACGCAACCGGGUCCGGCUGUAGAAGGUGCAACGU” were, in that order, 32.5 nM and 32.6 nM.
The like results for “GACCGAUAGUCAGGAUAUGCAUGGUUAGUUGAUUACAUGAGGAUCACCCAUGUAGAAGGGACUUUGGCUAAAUCCGUGAUGCGU” were, in that order, 22.3 nM and 51.7 nM.
Consider “GCUCGAUGAGCUGACUACAUGAGGAUCACCCAUGUAGAUGGGCAGGAUAUUUACGUGCUUUAUGUAGAGAAGGGCCCAUCGAGC”, for which the “apparent Kd” value came to 324 nM under setting [3] and 114 nM under setting [4].
On to “UAACCACAUGAGGAUCACCCAUGUGAGGAUAUGUCCAUAUUCGGCAAAUCGGAUAUGGACAGAAGGCACACCGG”, for which the “apparent Kd” value was determined as 41.6 nM under setting [1] and 68.7 nM under setting [2].
Turning to “GACAUGAGGAUCACCCAUGUCCUUCCAGAAGGCUGGCGCGCGAAACCUAAAUCAGUUCCGGGCACAGAGGAUAUGGGCAGUUGG”, the “apparent Kd” value under setting [3] turned out to be 67.2 nM and the “apparent Kd” value under setting [4] was found to be 14.3 nM.
Take “AUUCCCGGUGUUAGGAUAUCCAACGCCCACGCGAUGGAGAAGGGACAUGAGGAUCACCCAUGUAGAGCUGCAUC”: the “apparent Kd” value runs as follows: under setting [1], 14.3 nM; under setting [2], 14.5 nM.
For the sequence “UUUGCAUUCCGAGGAUAUUCAUAUAAUAACUACACAUGAGGAUCACCCAUGUGGCGAUAGCCUAGGGAGAAGGCGGUUUGCUUU”, the “apparent Kd” value is, setting by setting: under setting [3], 22.8 nM; under setting [4], 21.3 nM.
Consider “GAGUGGAGGUAAGGAUAUACAAUGAUAAUCACAGUAGAAGGUACUAACAUGAGGAUCACCCAUGUAGGACUAUACCAGAGAGGG”, for which the “apparent Kd” value under setting [3] is 17.4 nM and the “apparent Kd” value under setting [4] turned out to be 18 nM.
As for “UUUUCAUCAUCAGGAUAUUAACGUGGGCUACUUUAAGAAGGGAUAGUGGGAGAGCACGUGAAACAUGAGGAUCACCCAUGUUGU”, the “apparent Kd” value under setting [3] came to 12.2 nM and the “apparent Kd” value under setting [4] came out at 9.73 nM.
Regarding “GGAUUACAUGAGGAUCACCCAUGUGAGGAUAUCGAUGUCCUCAGUCGAGUGCGGGACUCGAGAAGGCACUUGGA”, the “apparent Kd” value by setting is: under setting [1], 77 nM; under setting [2], 57.5 nM.
Consider “UAUACUAGAUAGGAUAUACUUUAUUUUUUUUUCGUAGAAGGAUCUACAUGAGGAUCACCCAUGUUAACAGCAGU”, for which the “apparent Kd” value by setting is: under setting [1], 74.1 nM; under setting [2], 53.9 nM.
As for “GAUCCGGUCAAGAGGAUUUUGGAGUGAGAAGGGAGGCUGCUACAUGAGGAUCACCCAUGUGAUACUCAGGAUAUUAGUCUACUA”, the “apparent Kd” value is, setting by setting: under setting [3], 215 nM; under setting [4], 155 nM.
For “AGUUGUUCAGGAUAUGGUGUGUUAUACAUGAGGAUCACCCAUGUGGGUCCUGGUUUGGCCUCAGAAGGGAAUGUUG”, the “apparent Kd” value stood at 636 nM under setting [1] and 518 nM under setting [2].
In the case of “CACGGCUUAGGAUAUACAUGAGGAUCACCCAUGUGGGAAAGCCAAGGCGUGGUAAAGUGUAGAAGGAAGAAGGA”, the “apparent Kd” value runs as follows: under setting [1], 13.4 nM; under setting [2], 14.9 nM.
As for “CAUAACUUUUCUCAUGUAAACAUGAGGAUCACCCAUGUAAUGAGAAGGAGGCGGCAGAGAGCAUCCUAGGAUAUCAGAAUUGUU”, the “apparent Kd” value under setting [1] turned out to be 7.02 nM and the “apparent Kd” value under setting [2] was determined as 6.74 nM.
For “AUCAGCUCGUCAGGAUAUACGUCAUUGCGUCAGCAGUGUGGUAAGAUCACAUGAGGAUCACCCAUGUAGAAGGGACGAGCUGAU”, the “apparent Kd” value is, setting by setting: under setting [1], 13.9 nM; under setting [2], 286 nM.
For the sequence “GGCUACGUUUCGUAGCAGCUAGGUGAGGAUAUUCAAUUUUUCACAUGAGGAUCACCCAUGUAUGUGAAGAAGGCGCCUAGAAAU”, the “apparent Kd” value worked out at 11.8 nM under setting [3] and 5.04 nM under setting [4].
The like results for “GAAGGCUGGUAGAAGGAUCCUCACAUGAGGAUCACCCAUGUAACAGCGGAUAGGAUAUACCGUCUUUCAUGUUGGUCUCCCUAA” were, in that order, 461 nM and 46.5 nM.
For the sequence “UUAGUCAUGUAAGGAUAUCCGAUGCGAAGCGUUGGAGAAGGUACAUGAGGAUCACCCAUGUUCUGCGUCUGAGUACAGAUGCUA”, the “apparent Kd” value worked out at 494 nM under setting [1] and 174 nM under setting [2].
